IC50, IC90 and inhibition data for two compounds are collected here from ChEMBL document CHEMBL1131117, “Pyrimidine thioethers: a novel class of HIV-1 reverse transcriptase inhibitors with activity against BHAP-resistant HIV” (J Med Chem, 1998).

The target of assay [1] is T1, Human immunodeficiency virus type 1 reverse transcriptase (Human immunodeficiency virus 1, UniProt Q72547). Put plainly: Inhibition of HIV-1 reverse transcriptase (wild type). Summed up:
(§1)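 Wild-type HIV-1 RT homodimer run at 28 °C for 10 min. The reaction is stopped with 10% (v/v) trichloroacetic acid, and the acid-precipitated product is collected on glass fiber filters and counted for radioactivity. Compounds are screened as % inhibition at 10 µM, and IC50 values are determined from eight drug concentrations.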

The subject of assay [2] is MT4. Put plainly: Concentration of drug that inhibited p24 production by 90% in infected MT-4 cells against HIV-1MF-DLV. The assay is classed as functional. Conditions: Homo sapiens.
The test system of assay [3] is MT4. The experiment in a line: Concentration of drug that inhibited p24 production by 90% in infected MT-4 cells against HIV-1-WT. The assay is classed as functional. Conditions: Homo sapiens.
The target of assay [4] is Human immunodeficiency virus type 1 reverse transcriptase (Human immunodeficiency virus 1, UniProt Q72547, P236L). Put plainly: Inhibition of HIV-1 reverse transcriptase (P236L). Put shortly:
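HIV-1 RT homodimers (wild type or P236L) were assayed by radiolabel incorporation at 28 °C for 10 min and stopped with 10% trichloroacetic acid. Acid-insoluble product was filter-captured and counted. IC50 was derived from inhibition measured at eight drug concentrations.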

Assay [5] has as its system Human immunodeficiency virus type 1 reverse transcriptase (Human immunodeficiency virus 1), Q72547 [P236L]. Put plainly: Inhibitory activity against HIV-1 reverse transcriptase (P236L) at 10 uM dose. Summed up:
(§2)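 Recombinant HIV-1 RT homodimers (wild type or P236L mutant) were tested with compound at a single 10 µM concentration and reported as % inhibition. Reactions ran at 28 °C for 10 min and were stopped with 10% trichloroacetic acid. Acid-precipitated product was collected on glass fibre filters and counted for radioactivity.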

The target in assay [6] is Human immunodeficiency virus type 1 reverse transcriptase (Human immunodeficiency virus 1) (UniProt Q72547). The experiment in a line: Inhibitory activity against HIV-1 reverse transcriptase (wild type) at 10 uM dose. Summed up:
as §2

The target of assay [7] is T1, Human immunodeficiency virus type 1 reverse transcriptase. The experiment in a line: inhibitory activity against HIV-1 reverse transcriptase (wild type. Put shortly: as §1

A word on the IC50: it is the point on the concentration scale where inhibition reaches its midpoint. The low end stands for greater potency, the high end for weaker potency. One may read the IC90 as the concentration needed for an effect of 90%. Low values mean an effect from little substance, high ones a need for much substance. The term inhibition denotes how much of the control response was suppressed. A higher inhibition goes with a strong effect. `COc1cccc(CSc2nc(N)cc(Cl)n2)c1`: the results for the IC50 in assay [1] and in assay [4] were 980 nM and 160 nM, respectively. In addition, the results for the IC90 in the assay on MT4 [2] and in the assay with MT4 [3] were 3210 nM and 270 nM, respectively. The inhibition in assay [5] worked out at 97%; in assay [6] it was 70%.

As to `Nc1cc(Cl)nc(SCc2cc3c(cc2Cl)OCO3)n1`, the values for the IC50 in assay [7] and in assay [4] were 85 nM and 16 nM, respectively. In addition, the values for the inhibition in assay [5] and in assay [6] were 99% and 98%, respectively.
